A selection: hits, their analogues and other compounds. The true share with any hit is near 2.7%.
CaV13 ICDI inh – Primary screen for inhibitors of IQ motif and Ca2+-dependent inactivation inhibitor domain binding in CACNA1D, Förster resonance energy transfer in living cells, …; HEK cells, CFP/YFP FRET ICDI-IQ, plate reader, 10 min; percent FRET-ratio fall versus neutral wells; inhibition, % at 12.3 µM; 340,000 compounds, 0.098% hits;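 active = mean replicate inhibition of at least 30% and at least 1% of replicates passing that level; inconclusive = only one of the two criteria is met; inactive = neither criterion is met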;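 note: 0% = median of the neutral control wells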
MLL AF4-AF9 inh – MLL-AF4/AF9 protein interaction inhibition | P42568 | AlphaScreen, biotin-AF4 peptide binding to FLAG-AF9 | inhibition, % at 10 µM | 350,000 compounds, 0.47% hits | AID 651704;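 active = every replicate reaching a set inhibition limit, whatever the replicate mean, cut at about 25% in these data; inconclusive = mean inhibition reaches that limit but some replicates miss it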;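 note: 0% = plate neutral control median and 100% = total signal loss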
SIRT5 inh – sirtuin-5 (human) deacylase inhibition | Purified SirT5, succinyl-peptide AMC, trypsin-coupled fluorescence | inhibition, % at 15 µM | 330,000 compounds, 1.1% hits | AID 652115; in the data active = inhibition above about 15%; inconclusive = no clear call, values can overlap the other calls
Target sequence (Q9NXA8 whole entry, looked up): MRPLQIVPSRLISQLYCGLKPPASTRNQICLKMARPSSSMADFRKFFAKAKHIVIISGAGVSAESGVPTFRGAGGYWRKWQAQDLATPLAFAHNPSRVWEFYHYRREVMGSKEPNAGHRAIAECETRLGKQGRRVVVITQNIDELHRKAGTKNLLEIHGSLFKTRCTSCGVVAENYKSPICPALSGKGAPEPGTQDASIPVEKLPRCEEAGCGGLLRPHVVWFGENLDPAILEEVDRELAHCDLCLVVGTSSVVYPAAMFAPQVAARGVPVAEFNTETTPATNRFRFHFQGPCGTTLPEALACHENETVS
DENV2 CPE rescue – protects cells from dengue virus 2 cytopathic effect | DENV2-infected cells, cytopathic effect rescue, plate reader | CPE inhibition, % at 9.99 µM | 350,000 compounds, 1.7% hits | AID 651640; in the data active = CPE inhibition above about 20%, passing the limit was not always enough; inconclusive = no clear call, values can overlap the other calls; tested in BHK-21 cells;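 note: 0% = median of neutral control wells and 100% = median of positive control wells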
S100A4 MyoIIA – inhibitors of human S100A4 binding to myosin IIA peptide | 360,000 compounds, 0.14% hits | AID 652163 | inhibition, % at 10.7 µM | S100A4/TAMRA-MyoIIA peptide fluorescence polarization;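 active = mean inhibition of at least 70% across replicates, with every replicate also reaching that level; inconclusive = mean inhibition reaches 70% but some replicates fall short; inactive = mean inhibition below 70%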
Target sequence (P26447 whole entry, looked up): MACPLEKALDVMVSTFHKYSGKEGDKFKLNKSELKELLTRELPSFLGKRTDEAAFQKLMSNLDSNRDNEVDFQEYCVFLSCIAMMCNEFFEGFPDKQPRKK
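Assay system: human S100A4 monomer with TAMRA-labelled myosin IIA peptide / Buffer or medium: Calcium-containing HEPES buffer, pH 7.2 / Reagent: TAMRA-labelled myosin IIA heavy-chain peptide probe, 5 nM / Compound: one dose per compound / Timing: polarization read 5 min after assay mix addition, stable 5–60 min / Benchmarks: neutral control DMSO, positive control TFP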
The depositor's hits bear a star; ? = inconclusive; · = not tested or not shown; + = active, no number; ! = not confirmed by another sample.

SMILES | CaV13 ICDI inh | MLL AF4-AF9 inh | SIRT5 inh | DENV2 CPE rescue | S100A4 MyoIIA
COc1ccc2c3c([nH]c2c1)[C@@H](CO)N(C(=O)C1CCOCC1)CC31CCN(Cc2nccs2)CC1 | · | 2.8 | 6.8 | -9.5 | 8.7
C[C@H](CO)N1C[C@H](C)[C@H](CN(C)C(=O)Nc2ccc(-c3cccs3)cc2)OCc2cn(nn2)CCCC1=O | · | -0.9 | 2.6 | -1.9 | 4.0
COc1ccc(S(=O)(=O)N2CCCCN3[C@@H](CO)[C@H](c4ccc(C#CC(C)C)cc4)[C@@H]3C2)cc1 | · | 3.4 | 15.4* | -24.9 | -6.7
C[C@H](O)C#Cc1ccc2c(c1)O[C@@H](CN(C)Cc1ccc(-c3ccccc3)cc1)[C@@H](C)CN([C@@H](C)CO)S2(=O)=O | · | 2.5 | 30.2* | -0.7 | 5.4
O=C(CCN1C(=O)/C(=C/c2ccccc2)SC1=S)NNC(=O)c1cccnc1 | -5.1 | · | · | · | ·
C/C=C/c1ccc([C@H]2[C@@H](CO)N(C(C)=O)[C@H]2CN(CC(C)C)C(C)=O)cc1 | · | · | · | 16.0 | ·
CCCCN(C)C(=O)c1nc2ccccn2c1CN1CCN(C/C=C/c2ccccc2)CC1 | -15.5 | 3.9 | -1.8 | · | -1.9
O=C(Cc1cccnc1)N[C@@H]1CC[C@H](CCn2cc(-c3ccccc3F)nn2)O[C@@H]1CO | · | -0.9 | -1.2 | 44.8* | -3.8
Cc1ccc(CNC(=O)CSc2ccc(-c3cccs3)nn2)cc1 | -5.2 | -3.9 | · | 20.2* | 2.1
Cc1cc(=O)nc2c3ccccc3n(C(C)C(=O)NCCN3CCOCC3)n12 (configuration not stated) | -7.1 | -7.0 | -1.0 | 35.3* | 1.6
CN1CCN(C(=O)c2cc3c(c(-c4cccc(Br)c4)n2)[C@@H](CCO)N(S(=O)C(C)(C)C)C3)CC1 (some centres not stated) | -4.1 | 2.5 | 7.2 | 7.5 | -40.5
COc1ccc(S(=O)(=O)Nc2ccc3c(c2)CC(=O)N([C@H](C)CO)C[C@H](C)[C@H](CN(C)S(=O)(=O)c2ccc(Cl)cc2)O3)cc1 | · | -0.2 | 5.4 | -9.7 | -1.6
C[C@H]1CN([C@@H](C)CO)C(=O)c2cc(C#CC3CCCCC3)cnc2O[C@H]1CN(C)S(=O)(=O)c1ccc(F)cc1 | · | 0.7 | 0.1 | 71.6*! | 36.7
CC(=O)N(C)C[C@H]1Oc2cc(C#CC3(O)CCCC3)ccc2S(=O)(=O)N([C@@H](C)CO)C[C@H]1C | · | -2.4 | 3.9 | -5.1 | -31.3
CC(=O)N1CCCCN2[C@@H](CO)[C@H](c3ccc(Br)cc3)[C@@H]2C1 | · | -1.1 | 17.0* | 0.8 | 5.8
CN(C)CC#Cc1ccc([C@H]2[C@@H](CO)N3CCCCN(S(=O)(=O)c4ccccc4)C[C@@H]23)cc1 | · | 3.7 | 6.3 | 44.1* | -3.1
C[C@@H]1CCCCO[C@@H](CN(C)CC2CC2)[C@H](C)CN([C@H](C)CO)C(=O)c2cc(NC(=O)CCCN(C)C)ccc2O1 | · | 13.3 | -1.2 | 43.2* | -2.5
NNC(=O)Nc1cccc(C(F)(F)F)c1 | 5.0 | 1.2 | 41.1* | 1.4 | 1.7
Cn1cnc(S(=O)(=O)N2CC[C@@H]3[C@H]2c2cc(C#Cc4ccccc4F)ccc2N[C@@H]3CO)c1 | · | -5.7 | · | 5.8 | -3.2
CN(C)CC(=O)N1[C@@H](CO)[C@@H](c2ccccc2)C12CN(CCC(F)(F)F)C2 | · | -0.8 | -3.4 | 4.0 | 2.1
COCC(=O)N1CC2(C1)CN(S(C)(=O)=O)[C@@H](CO)c1[nH]c3cc(OC)ccc3c12 | · | -0.9 | 0.7 | 11.9 | -0.8
O=C(C[C@H]1CC[C@@H]2[C@H](COC[C@@H](O)CN2Cc2cccc(F)c2)O1)NCc1ccncc1 | · | -4.4 | -0.9 | 1.8 | 6.3
COc1ccc(C(CCN2CCCCC2)c2c(OC)cc(OC)c3c(-c4ccccc4)cc(=O)oc23)cc1 (configuration not stated) | -4.8 | 19.3 | · | 1.6 | -0.3
C[C@H](CO)N1C[C@H](C)[C@H](CN(C)Cc2ccc(C(F)(F)F)cc2)OCCCC[C@H](C)Oc2ccc(NS(=O)(=O)c3ccccc3)cc2C1=O | · | 5.1 | 14.9 | 1.3 | 8.7
CCOC(=O)CCCCCC(=O)Nc1ccc2c(c1)C(=O)N([C@H](C)CO)C[C@@H](C)[C@@H](CN(C)S(=O)(=O)c1ccc(C)cc1)OCCCC[C@H](C)O2 | -5.4 | -0.2 | 21.3* | ? | -1.9
SMILES | CaV13 ICDI inh | MLL AF4-AF9 inh | SIRT5 inh | DENV2 CPE rescue | S100A4 MyoIIA
CO[C@H]1CN(C)C(=O)c2ccc(NS(C)(=O)=O)cc2OC[C@@H](C)N(C(=O)C2CCC2)C[C@@H]1C | · | -3.4 | -2.2 | -1.3 | -8.9
Cc1ccc(S(=O)(=O)N[C@@H]2CC[C@@H](CC(=O)NCc3ccc(Cl)c(Cl)c3)O[C@@H]2CO)cc1 | · | 1.7 | -4.3 | 5.2 | -5.3
NS(=O)(=O)c1ccc(F)c(C(=O)O)c1 | -1.8 | -9.6 | 18.7* | -1.7 | -4.8
C[C@H]1CN([C@@H](C)CO)S(=O)(=O)c2ccc(/C=C/c3ccccc3)cc2O[C@H]1CN(C)Cc1ccc(C(=O)O)cc1 | · | 9.6 | 19.4* | 3.5 | 8.5
CC(=O)N1[C@@H](CO)[C@H](c2ccccc2)[C@@H]1CN(CC(C)C)C(=O)c1ccccn1 | · | -0.8 | 0.3 | 27.0* | 5.4
O=C(NCC[C@@H]1CC[C@H](NC(=O)c2cccnc2)[C@@H](CO)O1)Nc1ccc(C(F)(F)F)cc1 | · | 10.7 | 2.9 | 9.2 | 2.4
C[C@H](CO)N1C[C@H](C)[C@H](CN(C)S(=O)(=O)c2ccc(F)cc2)OCCCC[C@H](C)Oc2ccc(NC(=O)CCCN(C)C)cc2C1=O | · | 2.4 | -3.0 | 33.6* | 1.8
CC(=O)N1C[C@H]2[C@@H](c3ccccc31)[C@@H](CO)N2S(=O)(=O)c1ccccc1 | · | 2.1 | 2.1 | -2.3 | 11.4
O=C(C[C@@H]1CC[C@@H]2[C@H](COC[C@@H](O)CN2CC2CC2)O1)NCc1ccc(Cl)cc1 | · | -1.1 | 2.7 | -0.7 | -6.3
Cc1ccc(S(=O)(=O)N2C(=O)[C@@H]3Cc4ccccc4CN3C2=O)cc1 | -18.2 | -2.0 | 17.0* | -2.0 | -6.1
COc1ccc(S(=O)(=O)N2CCOCC2)cc1NC(=O)COC(=O)c1[nH]c(C)c(C(C)=O)c1C | -10.1 | -5.9 | 17.1* | -5.0 | 0.6
O=C1OC(=O)c2c(Br)c(Br)c(Br)c(Br)c21 | · | · | · | 38.9* | 8.8
O=C(Nc1ccc(Cl)cc1)N(CCCN1CCOCC1)Cc1cccs1 | -5.6 | -13.8 | -3.2 | 25.5* | -0.6
C[C@@H]1CCCCO[C@H](CN(C)Cc2ccccc2)[C@H](C)CN([C@H](C)CO)C(=O)c2cc(NS(=O)(=O)c3ccccc3)ccc2O1 | · | 1.7 | 8.5 | 4.6 | 3.8
Cc1ccc(/C=N/NC(=O)C(c2ccncc2)N2CCOCC2)cc1 (configuration not stated) | -4.6 | -2.3 | 3.2 | 1.5 | 4.9
